Our source for the inhibition values is ChEMBL document CHEMBL4422635, “Structure-Based Discovery of a Subtype-Selective Inhibitor Targeting a Transient Receptor Potential Vanilloid Channel” (J Med Chem, 2019).

Positions count from the first letter of the chain named. Activity calls are given as the source filed them. The calls are words filed in the database; no cut-off is given here.

Holding throughout (type): cell-based
The subject of assay [1] is T1, Transient receptor potential cation channel subfamily V member 2 (Mus musculus), Q9WTR1 [Q525A].
T1 sequence (whole entry): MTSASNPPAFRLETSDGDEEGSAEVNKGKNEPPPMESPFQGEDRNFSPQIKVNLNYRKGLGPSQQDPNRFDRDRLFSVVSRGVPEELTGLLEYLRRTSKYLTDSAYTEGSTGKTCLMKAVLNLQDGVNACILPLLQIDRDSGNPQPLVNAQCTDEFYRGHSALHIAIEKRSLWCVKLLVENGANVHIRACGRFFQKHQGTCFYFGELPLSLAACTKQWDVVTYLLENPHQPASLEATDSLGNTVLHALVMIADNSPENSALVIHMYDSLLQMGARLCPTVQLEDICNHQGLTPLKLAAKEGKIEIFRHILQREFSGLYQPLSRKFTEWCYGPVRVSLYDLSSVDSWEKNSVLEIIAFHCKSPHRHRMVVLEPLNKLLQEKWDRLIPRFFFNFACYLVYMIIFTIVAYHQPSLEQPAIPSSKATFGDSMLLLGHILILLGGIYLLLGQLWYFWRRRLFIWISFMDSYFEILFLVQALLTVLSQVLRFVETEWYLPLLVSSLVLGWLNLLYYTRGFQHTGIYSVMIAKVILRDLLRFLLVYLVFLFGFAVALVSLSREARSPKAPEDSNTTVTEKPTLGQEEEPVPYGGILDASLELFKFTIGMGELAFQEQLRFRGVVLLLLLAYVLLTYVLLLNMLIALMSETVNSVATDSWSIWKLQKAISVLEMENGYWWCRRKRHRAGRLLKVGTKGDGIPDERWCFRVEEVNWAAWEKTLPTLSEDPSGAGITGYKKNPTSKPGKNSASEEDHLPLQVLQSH
The experiment in a line: Antagonist activity at mouse TRPV2 Q525A mutant expressed in HEK293T cells assessed as inhibition of 2-APB evoked currents at -60 mV holding potential by whole-cell patch clamp assay. Summed up: (§1)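 Whole-cell voltage clamp of transiently transfected HEK293T cells co-expressing GFP, recorded 36-96 h post-transfection. Hold -60 mV; pipettes 3-7 MΩ. Bath 165 mM NaCl, 10 mM HEPES pH 7.3; pipette 140 mM KCl, 10 mM HEPES pH 7.3. Room temperature (~25 °C). IC50 from Hill fits of I/I0, the current ratio after vs before inhibitor; mean ± SEM.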
Background: Patch clamp records ionic current or voltage across a cell membrane.

Assay [2] has as its target T2, Transient receptor potential cation channel subfamily V member 2 (Mus musculus) (UniProt Q9WTR1).
T2 sequence (whole entry): T1 sequence (whole entry) with A525Q
The experiment in a line: Antagonist activity at mouse TRPV2 expressed in HEK293T cells assessed as inhibition of 2-APB evoked currents at -60 mV holding potential by whole-cell patch clamp assay. Summed up:
as §1

A further assay is filed under the species Homo sapiens. Put plainly: Inhibition of LPA-induced TRPV2/LPAR1 mediated cell migration in human PC3M cells at 0.1 uM after 24 hrs by transwell migration assay.
The target in assay [3] is T3, Transient receptor potential cation channel subfamily V member 2 (Homo sapiens) (UniProt Q9Y5S1).
T3 sequence (whole entry): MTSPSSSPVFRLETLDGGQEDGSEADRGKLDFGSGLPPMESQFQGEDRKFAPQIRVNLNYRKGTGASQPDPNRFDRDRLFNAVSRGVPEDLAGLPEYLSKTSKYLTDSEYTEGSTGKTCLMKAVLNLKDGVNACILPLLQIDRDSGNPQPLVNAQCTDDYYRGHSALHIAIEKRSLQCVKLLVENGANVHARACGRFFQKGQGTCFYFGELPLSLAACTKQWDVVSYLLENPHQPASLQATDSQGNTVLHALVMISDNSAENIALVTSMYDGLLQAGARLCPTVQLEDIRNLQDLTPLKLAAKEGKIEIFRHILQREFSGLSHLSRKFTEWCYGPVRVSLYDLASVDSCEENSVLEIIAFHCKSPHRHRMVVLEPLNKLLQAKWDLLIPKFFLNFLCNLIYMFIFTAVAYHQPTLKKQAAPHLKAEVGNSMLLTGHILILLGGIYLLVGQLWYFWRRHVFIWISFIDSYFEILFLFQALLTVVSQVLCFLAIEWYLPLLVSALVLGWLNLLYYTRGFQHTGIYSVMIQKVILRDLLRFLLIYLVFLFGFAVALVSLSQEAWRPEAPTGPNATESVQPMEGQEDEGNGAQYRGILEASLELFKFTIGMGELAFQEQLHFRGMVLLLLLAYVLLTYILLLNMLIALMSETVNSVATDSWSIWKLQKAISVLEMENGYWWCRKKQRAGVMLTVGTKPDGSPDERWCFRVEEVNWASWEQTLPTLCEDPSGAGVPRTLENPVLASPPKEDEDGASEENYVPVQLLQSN
The experiment in a line: Antagonist activity at TRPV2 in human PC3M cells assessed as inhibition of LPA-induced intracellular calcium levels at 100 uM Fluo-4 AM-based fluorescence assay. Summed up: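 PC-3M cells cultured 24 h, loaded with 2 μM Fluo-4 AM in HBSS for 45 min at 37 °C, then compound added. Cytoplasmic Ca2+ rise read as relative fluorescence at ex 485 / em 525 nm.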
In general terms: Calcium assays in cells follow changes in intracellular calcium, usually with a dye or a luminescent sensor.

Regarding `CCCN(C)c1cc(C(F)(F)F)nc(SCCC(=O)NCc2ccco2)n1`, the inhibition entry in assay [1] was “inactive”. Further, the inhibition entry in assay [2] was “Dose-dependent effect”. Further, the inhibition entry (in the assay listed under Homo sapiens; in assay [3]) was “Active” each time.
